From PubChem BioAssay come the findings set out here.

Activity calls are given as the source filed them.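 The calls were made as follows, unless noted: active = visually confirmed hit in the image check and inhibition above 20%; inconclusive = visually confirmed hit but inhibition not above 20%; inactive = no visual hit in the image check.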

For orientation: inhibition means the change of the read-out against control, counted positive when it falls.

A short description of assay [1]: inhibitors of TNFa-induced NFkB p65 translocation, primary screen, imaging, HUVEC, MLSMR starter and 10KST1 sets (AID 438;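 active = inhibition above 20% together with a positive visual image hit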;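 also: compound added about 3h40 before a 20 min TNFalpha stimulation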;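 as to inhibition: signal is the nuclear over cytoplasmic p65 intensity ratio per well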). As to conditions: HUVEC TNFa-induced p65 nuclear translocation; cell count: measured here: nuclei count (cytotoxicity indicator), at 2.08 µM unless noted; inhibition: at 2 µM, stronger effect = higher value unless noted.
The nature of assay [2]: inhibitors of E-selectin induction by TNFa, primary screen, imaging, HUVEC, immunofluorescence, MLSMR starter and 10KST1 sets (AID 487).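 As to inhibition: signal is fraction of cell area covered by stained E-selectin grains.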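 As to nuclei count: 100% = median nuclei count of all wells on the same plate.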 As to conditions: HUVEC TNFalpha-induced E-selectin immunofluorescence imaging, at 2 µM; inhibition: stronger effect = higher value; nuclei count: measured here: cell number, toxicity.
Assay [3] can be described thus: DUSP6 inhibitors restoring Erk phosphorylation by chemical complementation, primary imaging in DUSP6-transfected HeLa (AID 609;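 active = compounds giving at least 50% inhibition in the cell-based MKP-3 phosphatase rescue imaging test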;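 as to inhibition: phospho-Erk level distribution per well compared with pooled transfected vehicle control wells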). As to conditions: HeLa MKP-3 transfected, phospho-Erk imaging KS statistic, at 10 µM.
For assay [4], the target named is Dual specificity protein phosphatase 6 (Homo sapiens) (UniProt Q16828). The description is as above. As to conditions: HeLa MKP-3 transfected, phospho-Erk imaging KS statistic, at 10 µM, stronger effect = higher value.
Dual specificity protein phosphatase 6 (Homo sapiens), sequence (Q16828 whole entry, looked up): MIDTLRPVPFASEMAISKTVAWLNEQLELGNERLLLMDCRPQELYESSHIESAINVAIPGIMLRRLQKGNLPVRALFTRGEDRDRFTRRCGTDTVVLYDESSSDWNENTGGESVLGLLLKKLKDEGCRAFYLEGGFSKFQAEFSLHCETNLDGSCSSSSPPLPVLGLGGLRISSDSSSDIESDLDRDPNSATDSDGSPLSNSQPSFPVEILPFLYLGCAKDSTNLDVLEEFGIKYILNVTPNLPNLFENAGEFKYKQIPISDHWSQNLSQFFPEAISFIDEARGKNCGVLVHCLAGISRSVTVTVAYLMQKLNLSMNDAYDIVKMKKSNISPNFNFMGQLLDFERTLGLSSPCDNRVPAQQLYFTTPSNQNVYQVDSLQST
Assay [5] addresses Voltage-gated potassium channel subunit beta-2 (Rattus norvegicus) (UniProt P62483). Put plainly: KvBeta enzyme negative modulators, primary screen, biochemical, NADPH fluorescence (AID 622;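 active = fluorescence slope higher than the sample average by over 3 SD, cut at about -0.22 in these data, passing the limit was not always enough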;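 also: slope of raw intensity against log time taken from 70 to 1610 s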). Conditions: recombinant KvBeta, 4-cyanobenzaldehyde reduction, at 10 µM, stronger effect = higher value.
The target is the same in assay [6]. Put plainly: KvBeta positive modulators, primary screen, biochemical, NADPH fluorescence (AID 623;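 active = NADPH fluorescence slope more negative than the mean of all samples by about 3 SD, 99.7% confidence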;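 also: fluorescence intensity change per second fitted from 20 to 320 s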). Conditions: Recombinant KvBeta, NADPH fluorescence decrease slope, 10 min; at 10 µM; stronger effect = lower value.
The target in assay [7] is Alpha-2C adrenergic receptor (Homo sapiens) (UniProt P18825). Put plainly: modulators of alpha2C/GIRK thallium flux, primary screen, cell-based, HEK293 alpha2C/GIRK1/2 (AID 624;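 active = fluorescence slope after compound addition differing from the mean of all screened samples at 99.7% confidence, in either direction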;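 also: slope of fluorescence ratio to pre-addition baseline per second over 15 to 24 s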). Conditions: thallium flux BTC fluorescence, at 10 µM, actives lie on both sides.
Alpha-2C adrenergic receptor (Homo sapiens), sequence (P18825 whole entry, looked up): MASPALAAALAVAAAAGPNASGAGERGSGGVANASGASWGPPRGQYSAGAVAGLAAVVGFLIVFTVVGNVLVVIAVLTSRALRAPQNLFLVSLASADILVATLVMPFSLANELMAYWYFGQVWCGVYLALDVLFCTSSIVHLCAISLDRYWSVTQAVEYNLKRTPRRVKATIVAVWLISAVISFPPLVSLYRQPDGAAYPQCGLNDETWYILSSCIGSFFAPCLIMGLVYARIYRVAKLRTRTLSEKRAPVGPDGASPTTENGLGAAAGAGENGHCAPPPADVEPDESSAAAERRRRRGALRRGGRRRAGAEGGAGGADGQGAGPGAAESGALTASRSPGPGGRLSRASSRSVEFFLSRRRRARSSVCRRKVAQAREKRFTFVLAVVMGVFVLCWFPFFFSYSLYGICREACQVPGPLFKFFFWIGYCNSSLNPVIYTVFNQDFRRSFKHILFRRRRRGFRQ
Assay [8] in a line: inhibitors of larval lipid processing in zebrafish, primary screen, whole organism, PED6 fluorescence, gall bladder and intestine (AID 686;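 active = a full or partial loss of lipid-probe fluorescence in the fish gall bladder, intestine or both, judged by eye; inactive = no fluorescence loss, or compound toxic to the fish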;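 also: larvae 5 to 7 days old with five fish per well; signal comes from phospholipase A2 cleavage of quenched PED6 carried via bile; overnight exposure to compound and PED6 before scoring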). As to conditions: Zebrafish larvae PED6 lipid processing, fluorescence scoring. The method in brief: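 Also added: quenched phospholipase substrate PED6, 100 nM final, ingested by larvae; System: zebrafish larvae, 5-7 d; Quantity: 5 larvae per well; Compound: 20 µM single dose; Schedule: overnight compound and PED6 incubation; Read-out: visual per-well fluorescence inhibition score; Measured by: By-eye fluorescence microscopy; Medium: E3.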

A short description of assay [9]: inhibitors of Chlamydomonas gravitaxis, primary screen, whole organism, Chlamydomonas reinhardtii, WT vs cilia-less mutant, absorbance, 96-well (AID 463189;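 active = inhibition at or above 50% relative to wild type and mutant plate controls; inactive = inhibition below 50%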;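 also: 0% = wild type cc124 cells in DMSO and 100% = ciliumless bld1 mutant cells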). Conditions: OD600 absorbance, 2 days, at 10 µM, stronger effect = higher value.
In assay [10] the target is Muscarinic acetylcholine receptor M4 (Homo sapiens) (UniProt P08173). In words: compounds altering M4/GIRK thallium flux, either direction, primary screen, M4 allosteric agonist project, cell-based, HEK293 M4/GIRK, BTC-AM (AID 625;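 active = fluorescence slope after compound addition differing from the mean of all tested samples at 99.7% confidence, mostly higher but some lower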;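 also: thallium influx through GIRK channels coupled to M4 in HEK293 cells with BTC-AM dye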). Conditions: at 10 µM, actives lie on both sides. Put shortly:
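assay system = HEK293 cells with M4 receptor and GIRK channels | medium = pH 7.3 thallium assay buffer | doses = 10 µM final, single point | timing = cells overnight at 37 °C, BTC-AM loading 1 h, reads 2 min total | signal = BTC-AM fluorescence, 1 Hz kinetic reads | read-out = post-addition slope, 15–24 s, of baseline-normalized fluorescence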

[11] abbreviates: measured here: cell density z-score.
[12] abbreviates: measured here: nuclear c-Myc green intensity z-score.
Setting [13] is: measured here: nuclear pErk red intensity z-score, stronger effect = higher value.

Voltage-gated potassium channel subunit beta-2 (Rattus norvegicus), sequence (P62483 whole entry, looked up): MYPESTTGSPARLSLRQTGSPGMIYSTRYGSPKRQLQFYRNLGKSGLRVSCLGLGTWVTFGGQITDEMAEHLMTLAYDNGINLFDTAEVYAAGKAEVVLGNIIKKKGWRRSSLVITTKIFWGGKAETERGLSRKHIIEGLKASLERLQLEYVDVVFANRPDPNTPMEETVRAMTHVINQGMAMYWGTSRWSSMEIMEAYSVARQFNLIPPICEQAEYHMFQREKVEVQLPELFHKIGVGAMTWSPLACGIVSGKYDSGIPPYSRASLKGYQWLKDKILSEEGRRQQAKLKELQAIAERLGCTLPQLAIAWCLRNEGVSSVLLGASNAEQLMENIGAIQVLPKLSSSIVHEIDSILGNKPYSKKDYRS
Muscarinic acetylcholine receptor M4 (Homo sapiens), sequence (P08173 whole entry, looked up): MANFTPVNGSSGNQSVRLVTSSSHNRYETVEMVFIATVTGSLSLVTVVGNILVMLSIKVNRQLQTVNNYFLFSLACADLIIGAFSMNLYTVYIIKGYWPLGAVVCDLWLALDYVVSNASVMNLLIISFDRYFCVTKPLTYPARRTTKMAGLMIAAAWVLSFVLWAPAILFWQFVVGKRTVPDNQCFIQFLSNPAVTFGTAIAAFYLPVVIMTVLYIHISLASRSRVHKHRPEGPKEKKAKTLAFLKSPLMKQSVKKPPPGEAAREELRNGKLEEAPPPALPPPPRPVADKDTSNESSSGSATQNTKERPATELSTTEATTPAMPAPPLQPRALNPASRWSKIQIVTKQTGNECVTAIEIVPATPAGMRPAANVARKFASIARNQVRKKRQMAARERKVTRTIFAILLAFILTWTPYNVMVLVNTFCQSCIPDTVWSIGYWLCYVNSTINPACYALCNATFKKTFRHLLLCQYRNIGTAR

`CCCCCCn1c(O)c(C=Nc2c(C)n(C)n(-c3ccccc3)c2=O)c(=O)[nH]c1=O` gave a cell count in assay [1] of 335. Further, the inhibition in assay [1] was -9.2% (inactive); in assay [2] it was -82.5% (inactive); in [4] it was -7.01% (inactive); in assay [9] it was 5.18% (inactive). The compound also had a nuclei count in assay [2] of 152%. The results for the z-score in [3] (setting [11]), in [3] (setting [12]) and in assay [3] (setting [13]) were -0.0314, 0.533 and 1.54, respectively. Moreover, the fluorescence slope in assay [5] is -0.359 (inactive). Besides, in assay [6], the NADPH fluorescence slope is -0.000298 (inactive). The slope in assay [7] is 0.00815 (inactive). For the same compound, the outcome in assay [8] was inactive.
In assay [1], `CCCCCCn1c(O)c(C(C)=NC)c(=O)[nH]c1=O` came in with a cell count of 556. Further, the inhibition in assay [1] is -6.2% (inactive); in assay [2], -77.6% (inactive); in assay [4] it was -0.608% (inactive); in assay [9], -6.02% (inactive). The compound also displayed a nuclei count in assay [2] of 162%. For the same compound, the z-score in assay [3] (setting [11]) was 0.993; in assay [3] (setting [12]) it was -1.06; in assay [3] (setting [13]) it was 1.3. In addition, the fluorescence slope in assay [5] is -0.503 (inactive). Moreover, in [6], the NADPH fluorescence slope is -6.1e-05 (inactive). Also, the slope in assay [7] was 0.00581 (inactive). In assay [8], the outcome was inactive.
Consider `CCOc1ccc(-n2c(O)c(C=Nc3ccc(N(CC)CC)cc3)c(=O)[nH]c2=O)cc1`, for which, in [1], the cell count was 366. Moreover, the inhibition in assay [1] was -4.7% (inactive); in [2], -63.9% (inactive); in assay [4], 14% (inactive); in assay [9] it was -4.04% (inactive). Further, the nuclei count in assay [2] came out at 138%. Moreover, the results for the z-score in assay [3] (setting [11]), in assay [3] (setting [12]) and in assay [3] (setting [13]) were 0.258, -1.14 and 0.567, respectively. For the same compound, the fluorescence slope in [5] is -0.361 (inactive). The NADPH fluorescence slope in assay [6] was -0.000118 (inactive). Further, in assay [7], the slope is -0.0068 (active). Moreover, the result in assay [8] was inactive.
Compound `CCCCc1nc2ccccc2c(=O)n1-c1ccccc1O` came in with a cell count in assay [1] of 619. In addition, the inhibition is -3.2% (inactive) in [1], -6.5% (inactive) in assay [2], -4.78% (inactive) in [4] and 2.52% (inactive) in assay [9]. For the same compound, the nuclei count in assay [2] amounted to 178%. Also, the z-score in [3] (setting [11]) was -0.399; in [3] (setting [12]), 0.344; in assay [3] (setting [13]) it was 1.46. The fluorescence slope in assay [5] is -0.36 (inactive). Moreover, in assay [6], the NADPH fluorescence slope is 5.8e-06 (inactive). Moreover, in assay [7], the slope is 0.00524 (inactive). For the same compound, the outcome in assay [8] was inactive.
For the compound `CCCCSP1(=S)NCCCN1`, the cell count in assay [1] worked out at 430. The inhibition was -6.2% (inactive) in assay [1], -45.8% (inactive) in assay [2], 22.7% (inactive) in assay [4] and 32.8% (inactive) in assay [9]. The nuclei count in [2] came out at 139%. Also, the z-score was 1.38 in [3] (setting [11]), -0.994 in [3] (setting [12]) and 0.0968 in assay [3] (setting [13]). For the same compound, in assay [5], the fluorescence slope was -0.484 (inactive). For the same compound, the NADPH fluorescence slope in [6] was -0.000231 (inactive). For the same compound, the slope in assay [7] was 0.00525 (inactive). In addition, in assay [8], the compound was called inactive.
As to `COc1ccccc1-n1c(O)c(C=NCCCn2ccnc2)c(=O)[nH]c1=O`, the cell count in [1] stood at 752. Besides, the inhibition in [1] was 3.4% (inactive); in assay [2] it was -23.3% (inactive); in assay [4], 7.83% (inactive); in assay [9], 5.72% (inactive). The nuclei count in assay [2] stood at 150%. Further, the z-score was -0.173 in assay [3] (setting [11]), -0.884 in assay [3] (setting [12]) and 0.0227 in assay [3] (setting [13]). In addition, the results for the fluorescence slope in [5] and in assay [10] were -0.426 (inactive) and 0.00527 (inactive), respectively. In addition, the NADPH fluorescence slope in assay [6] was -4.1e-05 (inactive). For the same compound, the compound was called inactive in [8].
With `O=c1[nH]c(=O)n(Cc2ccccc2)c(O)c1C=NCCN1CCOCC1`, in assay [1], the cell count stood at 639. Further, the inhibition was -25.9% (inactive) in assay [1], -59.7% (inactive) in assay [2], 2.71% (inactive) in assay [4] and 0.831% (inactive) in assay [9]. For the same compound, the nuclei count in assay [2] was 156%. Also, the z-score was 0.666 in [3] (setting [11]), -2.11 in assay [3] (setting [12]) and 2.73 in assay [3] (setting [13]). In addition, the fluorescence slope in [5] is -0.393 (inactive). In addition, in assay [6], the NADPH fluorescence slope is -1.2e-06 (inactive). Also, in assay [7], the slope was 0.00558 (inactive). The call in assay [8] was inactive.
Compound `CC(=O)OC1N=C(c2ccccc2)c2ccccc2NC1=O` (centres undefined) registered a cell count in assay [1] of 428. The inhibition in assay [1] is -3.5% (inactive); in assay [2], 14.8% (inactive); in assay [4], 6.04% (inactive); in assay [9] it was 12.3% (inactive). In addition, the nuclei count in [2] was found to be 88.8%. The results for the z-score in assay [3] (setting [11]), in assay [3] (setting [12]) and in [3] (setting [13]) were 0.0297, -1.27 and -0.528, respectively. Moreover, the fluorescence slope in assay [5] was -0.509 (inactive). The NADPH fluorescence slope in [6] is -5.2e-06 (inactive). The slope in assay [7] is 0.00675 (inactive). Moreover, the outcome in assay [8] was inactive.
